Measurements taken from ChEMBL document CHEMBL4402602, “Discovery of (2R)-N-[3-[2-[(3-Methoxy-1-methyl-pyrazol-4-yl)amino]pyrimidin-4-yl]-1H-indol-7-yl]-2-(4-methylpiperazin-1-yl)propenamide (AZD4205) as a Potent and Selective Janus Kinase 1 Inhibitor” (J Med Chem, 2020).
Values after ≈ are worked out from the molar mass of the structure shown. Active and inactive are the calls of the source. The calls are words filed in the database; no cut-off is given here.

Key:
[1] = Toxicity in NCr nude mouse xenografted with human NCI-H1975 cells harboring EGFR T790M mutant assessed as effect on body weight at 50 mg/kg, po bid administered for 18 days post 10 days of implantation; format: organism-based; conditions: in vivo
Method in brief: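 Female NCr nude mice implanted subcutaneously with NCI-H1975 cells. Ten days after implantation, mice were randomized into groups of 6 to 8 (average tumor volume 189 mm³, range 152 to 250 mm³). They were dosed orally, as single agent or combination, at 50 mpk BID for 18 days. Vehicle was 20% captisol, with vehicle-treated controls.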

[2] = Toxicity in NCr nude mouse xenografted with human NCI-H1975 cells harboring EGFR T790M mutant assessed as effect on body weight at 50 mg/kg, po bid administered for 18 days post 10 days of implantation in combination with osimertinib at 2.5 mg/kg, po qd; format: organism-based; conditions: in vivo
[3] = Intrinsic clearance in rat hepatocytes assessed per 10^-6 cells; format: ADME, cell-based, Hepatocyte
Method in brief: (§1)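 Intrinsic clearance measured in fresh hepatocytes from rat, dog and human. Expressed as µL/min per 10⁶ cells.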

Mus musculus [4] = assay: In vivo inhibition of JAK1 in human NCI-H1975 cells harboring EGFR T790M mutant xenografted in NCr nude mouse assessed as reduction of STAT3 phosphorylation at Y705 residue at 50 mg/kg measured after 8 hrs relative to control; format: functional; conditions: NCI-H1975, 8 h
[5] = biological target: Tyrosine-protein kinase JAK2 (Homo sapiens, UniProt O60674); assay: Inhibition of recombinant human N-terminal GST-tagged JAK2 (831 to 1132 residues) expressed in insect cells using 5FAM-labeled GEEPLYWSFPAKKK-NH2 peptide as substrate after 10 mins in presence of 5 mM ATP by caliper mobility shift assay
[6] = Apparent permeability across apical to basolateral membrane in human Caco2 cells; format: ADME, cell-based; conditions: Caco-2
Method in brief: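 Caco-2 monolayer permeability measured in both directions, apical to basolateral and basolateral to apical. Papp reported for the A-to-B direction.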

Mus musculus [7] = species on record: Mus musculus; conditions: 50 mg/kg
[8] = Octanol-buffer partition coefficient, log D of the compound at pH 7.4 by shake flask method; format: physicochemical
[9] = Half life in Han Wistar rat at 10 mg/kg, po; format: ADME, organism-based; conditions: in vivo
Method in brief: (§2)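 Male Han Wistar rats. Oral dose 10 mg/kg in 0.1% HPMC. Intravenous dose 5 mg/kg in 40% DMA/40% PEG/20% saline. AUC, observed clearance, Vdss, half-life and oral bioavailability derived from plasma exposure.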

[10] = AUC in Han Wistar rat at 10 mg/kg, po; format: ADME, organism-based; conditions: in vivo; method in brief: as §2
[11] = biological target: T1, Tyrosine-protein kinase JAK1 (Homo sapiens, UniProt P23458); assay: Inhibition of JAK1 in human NCI-H1975 cells assessed as decrease in STAT3 phosphorylation measured after 1 hr by ELISA; format: cell-based
Method in brief: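 Cellular mode-of-action assay in NCI-H1975 cells measuring inhibition of STAT3 phosphorylation. IC50 values are geometric means of at least two independent experiments.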

[12] = Half life in Beagle dog at 10 mg/kg, iv; format: ADME, organism-based, Canis lupus familiaris; conditions: in vivo
Method in brief: (§3)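 Male beagle dogs. Oral dose 20 mg/kg in 0.1% HPMC, pH 2. Intravenous dose 10 mg/kg in 20% TEG/D5W. AUC, observed clearance, Vdss, half-life and oral bioavailability derived from plasma exposure.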

[13] = biological target: Cytochrome P450 (isoform not stated) (Homo sapiens, UniProt P04798+P05177+P05181+P08684+P10632+P10635+P11509+P11712+P13584+P20813+P20815+P20853+P24462+P24903+P33260+P33261+P51589+P78329+P98187+Q02928+Q08477+Q16678+Q16696+Q5TCH4+Q6VVX0+Q7Z449+Q8TAV3+Q96SQ9+Q9HB55); assay: Inhibition of human Cytochrome P450; format: ADME, protein assay
Method in brief: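 Inhibition tested against […] at up to 30 µM. IC50 reported.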

Homo sapiens = species on record: Homo sapiens; assay: Selectivity index, ratio of IC50 for inhibition of recombinant human N-terminal GST-tagged JAK2 (831 to 1132 residues) expressed in insect cells using 5FAM-labeled GEEPLYWSFPAKKK-NH2 peptide as substrate after 10 mins in presence of 5 mM ATP by caliper mobility shift assay to IC50 for inhibition of …
[14] = Volume of distribution at steady state in Beagle dog at 10 mg/kg, iv; format: ADME, organism-based, Canis lupus familiaris; conditions: in vivo; method in brief: as §3
[15] = AUC in Han Wistar rat at 5 mg/kg, iv; format: ADME, organism-based; conditions: in vivo; method in brief: as §2
[16] = Volume of distribution at steady state in Han Wistar rat at 5 mg/kg, iv; format: ADME, organism-based; conditions: in vivo, read-out: Vdss; method in brief: as §2
[17] = biological target: Voltage-gated inwardly rectifying potassium channel KCNH2 (Homo sapiens, UniProt Q12809); assay: Inhibition of human ERG
[18] = Half life in Beagle dog at 20 mg/kg, po; format: ADME, organism-based, Canis lupus familiaris; conditions: in vivo; method in brief: as §3
NCI-H1975 [19] = assay: Antitumor activity against human NCI-H1975 cells harboring EGFR T790M mutant xenografted in NCr nude mouse assessed as tumor growth inhibition at 50 mg/kg, po bid administered for 18 days post 10 days of implantation; format: functional, organism-based
Method in brief: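 NCI-H1975 cells implanted subcutaneously in female NCr nude mice. Ten days later, mice with tumours averaging 189 mm³ (range 152–250) were randomized into groups of 6–8.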

[20] = AUC in Beagle dog at 10 mg/kg, iv; format: ADME, organism-based, Canis lupus familiaris; conditions: in vivo; method in brief: as §3
[21] = Intrinsic clearance in human hepatocytes assessed per 10^-6 cells; format: ADME, cell-based, Hepatocyte; method in brief: as §1
[22] = Bioavailability in Han Wistar rat at 10 mg/kg, po; conditions: in vivo
[23] = Bioavailability in Beagle dog at 20 mg/kg, po; conditions: in vivo
NCI-H1975 [24] = conditions: Homo sapiens, 50 mg/kg
[25] = biological target: Vascular endothelial growth factor receptor 3 (Homo sapiens) (UniProt P35916); assay: Inhibition of recombinant human N-terminal GST-tagged FLT4 (800 to end residues) expressed in baculovirus infected Sf21 cells at 1 uM relative to control
Method in brief: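 Single-point screen at 1 µM across a panel of 293 kinases. Percent inhibition recorded for each kinase.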

[26] = Half life in Han Wistar rat at 5 mg/kg, iv; format: ADME, organism-based; conditions: in vivo; method in brief: as §2
[27] = Clearance in Han Wistar rat at 5 mg/kg, iv; format: ADME, organism-based; conditions: in vivo; method in brief: as §2
Mus musculus [28] = species on record: Mus musculus; conditions: 50 mg/kg; remark: listed apart in the source
[29] = Solubility of compound at pH 6.5; format: physicochemical; conditions: buffer
[30] = Intrinsic clearance in dog hepatocytes assessed per 10^-6 cells; format: ADME, cell-based, Canis lupus familiaris, Hepatocyte; method in brief: as §1
[31] = Solubility of compound in phosphate buffer at pH 7.4 and 37 degree C; format: physicochemical
[32] = biological target: Non-receptor tyrosine-protein kinase TYK2 (Homo sapiens, UniProt P29597); assay: Inhibition of TYK2 (unknown origin)
Method in brief: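 JAK family biochemical kinase assay run at 5 mM ATP. IC50 values are geometric means of at least two independent experiments, SEM within 0.2 log units.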

[33] = AUC in Beagle dog at 20 mg/kg, po; format: ADME, organism-based, Canis lupus familiaris; conditions: in vivo; method in brief: as §3
[34] = biological target: T1, Tyrosine-protein kinase JAK1; assay: Inhibition of recombinant human N-terminal GST-tagged JAK1 (866 to 1154 residues) expressed in insect cells using FITC-labeled C6-KKHTDDGYMPMSPGVA-NH peptide as substrate after 10 mins in presence of 5 mM ATP by caliper mobility shift assay
[35] = Efflux ratio of apparent permeability across basolateral to apical membrane over apical to basolateral membrane in human Caco2 cells; format: ADME, cell-based; conditions: Caco-2
Method in brief: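 Caco-2 monolayer permeability measured in both directions, apical to basolateral and basolateral to apical. Efflux ratio is the B to A Papp divided by the A to B Papp.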

T1 sequence (P23458 whole entry): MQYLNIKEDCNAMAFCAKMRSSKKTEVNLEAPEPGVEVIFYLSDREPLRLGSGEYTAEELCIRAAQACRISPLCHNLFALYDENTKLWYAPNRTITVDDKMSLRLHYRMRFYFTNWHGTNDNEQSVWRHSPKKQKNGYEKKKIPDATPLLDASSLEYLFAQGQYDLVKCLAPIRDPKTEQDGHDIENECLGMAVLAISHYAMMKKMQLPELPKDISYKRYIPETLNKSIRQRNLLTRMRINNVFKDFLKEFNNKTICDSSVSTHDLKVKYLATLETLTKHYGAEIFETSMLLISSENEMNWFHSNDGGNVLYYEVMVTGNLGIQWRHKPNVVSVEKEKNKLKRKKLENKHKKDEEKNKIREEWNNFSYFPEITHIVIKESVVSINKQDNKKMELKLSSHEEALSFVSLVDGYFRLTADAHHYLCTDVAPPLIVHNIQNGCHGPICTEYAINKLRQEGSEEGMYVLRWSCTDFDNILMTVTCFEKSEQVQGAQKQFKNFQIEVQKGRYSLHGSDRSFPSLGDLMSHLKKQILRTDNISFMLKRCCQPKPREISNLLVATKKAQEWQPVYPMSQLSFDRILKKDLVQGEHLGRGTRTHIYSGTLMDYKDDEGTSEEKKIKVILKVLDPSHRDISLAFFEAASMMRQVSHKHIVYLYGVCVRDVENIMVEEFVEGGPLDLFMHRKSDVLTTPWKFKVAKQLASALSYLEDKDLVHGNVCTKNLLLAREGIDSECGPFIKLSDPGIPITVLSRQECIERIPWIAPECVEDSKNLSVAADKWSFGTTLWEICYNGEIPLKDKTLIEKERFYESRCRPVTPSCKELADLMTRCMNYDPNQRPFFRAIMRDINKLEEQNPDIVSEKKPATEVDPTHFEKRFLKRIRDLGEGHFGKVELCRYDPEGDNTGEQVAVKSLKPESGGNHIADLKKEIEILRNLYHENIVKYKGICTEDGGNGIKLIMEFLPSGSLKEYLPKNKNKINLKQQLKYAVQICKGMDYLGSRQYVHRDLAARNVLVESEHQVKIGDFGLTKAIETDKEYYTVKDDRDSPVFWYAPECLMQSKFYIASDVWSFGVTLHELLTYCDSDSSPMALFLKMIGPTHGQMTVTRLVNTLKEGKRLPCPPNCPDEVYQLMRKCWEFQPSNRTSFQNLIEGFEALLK
Vascular endothelial growth factor receptor 3 (Homo sapiens), sequence (P35916 whole entry): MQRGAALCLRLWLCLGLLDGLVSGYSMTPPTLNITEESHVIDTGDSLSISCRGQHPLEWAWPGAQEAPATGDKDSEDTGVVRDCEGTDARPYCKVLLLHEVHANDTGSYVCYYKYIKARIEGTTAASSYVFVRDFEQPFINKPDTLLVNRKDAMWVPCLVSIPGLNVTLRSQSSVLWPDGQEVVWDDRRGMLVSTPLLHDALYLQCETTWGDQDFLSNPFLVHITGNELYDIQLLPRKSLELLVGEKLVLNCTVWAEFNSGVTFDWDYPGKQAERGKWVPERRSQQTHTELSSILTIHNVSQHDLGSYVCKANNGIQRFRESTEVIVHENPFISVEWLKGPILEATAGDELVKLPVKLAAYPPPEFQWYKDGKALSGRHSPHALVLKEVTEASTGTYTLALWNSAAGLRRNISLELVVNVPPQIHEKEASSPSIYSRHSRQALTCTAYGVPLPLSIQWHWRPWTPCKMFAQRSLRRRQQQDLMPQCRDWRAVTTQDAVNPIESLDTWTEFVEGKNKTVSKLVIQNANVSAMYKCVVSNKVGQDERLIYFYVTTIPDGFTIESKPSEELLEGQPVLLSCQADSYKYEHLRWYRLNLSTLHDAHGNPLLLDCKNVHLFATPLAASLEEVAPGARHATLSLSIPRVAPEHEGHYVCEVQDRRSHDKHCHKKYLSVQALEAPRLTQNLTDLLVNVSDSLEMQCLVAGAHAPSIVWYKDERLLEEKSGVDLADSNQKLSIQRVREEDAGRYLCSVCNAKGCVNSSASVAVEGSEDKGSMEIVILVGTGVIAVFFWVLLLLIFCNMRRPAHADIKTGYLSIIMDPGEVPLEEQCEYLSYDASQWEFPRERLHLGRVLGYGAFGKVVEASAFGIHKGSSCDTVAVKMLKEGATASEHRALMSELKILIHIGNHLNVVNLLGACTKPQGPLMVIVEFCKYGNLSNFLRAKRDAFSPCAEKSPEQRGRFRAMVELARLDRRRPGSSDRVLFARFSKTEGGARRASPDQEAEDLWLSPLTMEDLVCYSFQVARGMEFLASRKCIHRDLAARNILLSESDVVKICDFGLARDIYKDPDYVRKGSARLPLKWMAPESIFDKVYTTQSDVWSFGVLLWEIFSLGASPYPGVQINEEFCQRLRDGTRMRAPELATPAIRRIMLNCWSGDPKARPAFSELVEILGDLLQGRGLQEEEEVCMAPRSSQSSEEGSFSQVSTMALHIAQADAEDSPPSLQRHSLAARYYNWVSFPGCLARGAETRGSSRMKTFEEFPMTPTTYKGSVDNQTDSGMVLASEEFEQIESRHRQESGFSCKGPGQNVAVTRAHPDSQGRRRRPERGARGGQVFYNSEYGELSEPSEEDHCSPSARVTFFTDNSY
Non-receptor tyrosine-protein kinase TYK2, sequence (P29597 whole entry): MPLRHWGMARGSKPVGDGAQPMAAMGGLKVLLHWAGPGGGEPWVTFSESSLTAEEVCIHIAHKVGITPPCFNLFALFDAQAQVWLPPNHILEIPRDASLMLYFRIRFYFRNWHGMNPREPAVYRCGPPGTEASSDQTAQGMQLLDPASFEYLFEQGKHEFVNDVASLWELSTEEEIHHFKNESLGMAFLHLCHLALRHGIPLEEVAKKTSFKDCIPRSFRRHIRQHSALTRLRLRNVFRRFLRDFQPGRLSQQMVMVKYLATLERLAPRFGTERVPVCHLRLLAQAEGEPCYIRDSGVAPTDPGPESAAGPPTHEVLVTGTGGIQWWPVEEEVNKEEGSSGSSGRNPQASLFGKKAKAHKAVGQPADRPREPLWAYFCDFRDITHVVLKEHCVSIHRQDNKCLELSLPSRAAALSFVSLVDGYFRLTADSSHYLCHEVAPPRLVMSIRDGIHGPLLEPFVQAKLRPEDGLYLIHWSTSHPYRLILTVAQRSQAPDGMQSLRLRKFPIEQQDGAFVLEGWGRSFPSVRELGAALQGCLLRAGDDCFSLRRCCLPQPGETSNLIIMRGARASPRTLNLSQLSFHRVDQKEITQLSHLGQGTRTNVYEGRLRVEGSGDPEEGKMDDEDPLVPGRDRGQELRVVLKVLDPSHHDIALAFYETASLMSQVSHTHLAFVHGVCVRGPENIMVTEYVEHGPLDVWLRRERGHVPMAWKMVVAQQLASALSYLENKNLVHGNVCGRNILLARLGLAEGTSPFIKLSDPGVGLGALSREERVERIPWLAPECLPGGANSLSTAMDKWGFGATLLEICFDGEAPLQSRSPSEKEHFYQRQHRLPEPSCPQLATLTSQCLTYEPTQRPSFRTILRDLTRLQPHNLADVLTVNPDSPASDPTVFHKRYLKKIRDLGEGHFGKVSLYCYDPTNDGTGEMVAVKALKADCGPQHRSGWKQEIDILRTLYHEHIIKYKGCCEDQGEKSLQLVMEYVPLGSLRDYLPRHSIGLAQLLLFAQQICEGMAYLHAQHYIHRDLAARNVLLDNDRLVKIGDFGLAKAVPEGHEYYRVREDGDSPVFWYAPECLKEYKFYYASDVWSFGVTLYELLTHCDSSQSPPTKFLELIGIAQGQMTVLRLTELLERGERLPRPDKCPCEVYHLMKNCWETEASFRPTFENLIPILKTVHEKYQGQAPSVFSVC
Voltage-gated inwardly rectifying potassium channel KCNH2, sequence (Q12809 whole entry): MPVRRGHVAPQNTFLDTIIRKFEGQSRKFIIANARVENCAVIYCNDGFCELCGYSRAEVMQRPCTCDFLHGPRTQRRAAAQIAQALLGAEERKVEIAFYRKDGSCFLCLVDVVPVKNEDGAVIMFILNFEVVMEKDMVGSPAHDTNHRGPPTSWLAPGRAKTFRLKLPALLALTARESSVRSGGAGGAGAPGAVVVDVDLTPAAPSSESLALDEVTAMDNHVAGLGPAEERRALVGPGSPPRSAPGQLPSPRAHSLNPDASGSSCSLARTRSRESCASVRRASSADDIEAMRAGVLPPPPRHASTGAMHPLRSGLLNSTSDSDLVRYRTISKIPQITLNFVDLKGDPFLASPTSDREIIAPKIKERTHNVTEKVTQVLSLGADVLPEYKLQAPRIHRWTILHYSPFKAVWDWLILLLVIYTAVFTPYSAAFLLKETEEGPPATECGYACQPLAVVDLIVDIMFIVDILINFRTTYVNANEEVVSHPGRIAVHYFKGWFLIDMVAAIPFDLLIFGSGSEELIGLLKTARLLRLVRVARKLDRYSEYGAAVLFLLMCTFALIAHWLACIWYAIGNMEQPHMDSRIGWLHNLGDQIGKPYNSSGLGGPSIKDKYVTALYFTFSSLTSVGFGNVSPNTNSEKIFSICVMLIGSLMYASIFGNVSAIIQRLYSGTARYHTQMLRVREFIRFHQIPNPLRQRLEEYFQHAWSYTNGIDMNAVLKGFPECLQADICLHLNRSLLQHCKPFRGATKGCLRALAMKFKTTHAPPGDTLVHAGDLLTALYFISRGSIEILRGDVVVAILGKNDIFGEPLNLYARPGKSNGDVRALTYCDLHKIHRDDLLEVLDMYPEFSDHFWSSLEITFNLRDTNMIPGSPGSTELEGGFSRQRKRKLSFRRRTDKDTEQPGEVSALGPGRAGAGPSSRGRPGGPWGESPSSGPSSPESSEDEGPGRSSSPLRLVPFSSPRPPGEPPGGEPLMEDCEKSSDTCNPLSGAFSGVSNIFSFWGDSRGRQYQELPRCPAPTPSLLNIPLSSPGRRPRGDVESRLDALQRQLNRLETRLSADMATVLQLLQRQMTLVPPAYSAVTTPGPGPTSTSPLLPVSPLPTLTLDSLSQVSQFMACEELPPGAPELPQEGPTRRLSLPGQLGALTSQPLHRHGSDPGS

## COc1nn(C)cc1Nc1nccc(-c2c[nH]c3c(NC(=O)[C@@H](C)N4CCN(C)CC4)cccc23)n1 [GOLIDOCITINIB]
[1]
  Activity: Non-Toxic
[2]
  Activity: Non-Toxic
[3]
  CLH: < 1.9 µL/min
Mus musculus [4]
  inhibition in vivo at 50 mg/kg: 80%
[5]
  IC50: > 15000 nM
[6]
  Papp A→B: 7.51 ×10⁻⁶ cm/s
Mus musculus [7]
  inhibition: Active
[8]
  logD: 1.7
[9]
  half-life: 7 h
[10]
  AUC: 1.7 µM·h
[11]
  IC50: 130 nM
[12]
  half-life: 9 h
[13]
  IC50: > 30000 nM
Homo sapiens
  Ratio IC50: > 214
[14]
  Vd: 6.3 L/kg
[15]
  AUC: 1.2 µM·h
[16]
  Vd: 8.7 L/kg
[17]
  IC50: > 100000 nM
[18]
  half-life: 9 h
NCI-H1975 [19]
  TGI: inactive
[20]
  AUC: 3.1 µM·h
[21]
  CLH: < 1 µL/min
[22]
  F: 100%
[23]
  bioavailability: 71%
NCI-H1975 [24]
  TGI: Active
[25]
  inhibition: > 75%
[26]
  half-life: 6 h
[27]
  clearance: 20 mL/min/kg
Mus musculus [28]
  inhibition: Active
[29]
  solubility: > 1000 µM
[30]
  CLH: 2 µL/min
[31]
  solubility: 605 µM (≈ 296 µg/mL)
[32]
  IC50: 2800 nM
[33]
  AUC: 5.3 µM·h
[34]
  IC50: 70 nM
[35]
  efflux ratio: 2.6
